Test results published in ChEMBL document CHEMBL4177549, “Malonylginsenosides with Potential Antidiabetic Activities from the Flower Buds of Panax ginseng” (J Nat Prod, 2017).
The source made the active and inactive calls. The calls are words filed in the database; no cut-off is given here.

Key:
[1] = molecular target: AMPK alpha2/beta1/gamma1 (Homo sapiens, UniProt P54619+P54646+Q9Y478); assay: Activation of recombinant AMPKalpha2beta1gamma1 (unknown origin) expressed in Escherichia coli BL21 in presence of CaMKKbeta (unknown origin) incubated for 45 mins in presence of substrate-1 peptide and ATP by HTRF assay
Sequence of AMPK alpha2/beta1/gamma1 (P54646 whole entry): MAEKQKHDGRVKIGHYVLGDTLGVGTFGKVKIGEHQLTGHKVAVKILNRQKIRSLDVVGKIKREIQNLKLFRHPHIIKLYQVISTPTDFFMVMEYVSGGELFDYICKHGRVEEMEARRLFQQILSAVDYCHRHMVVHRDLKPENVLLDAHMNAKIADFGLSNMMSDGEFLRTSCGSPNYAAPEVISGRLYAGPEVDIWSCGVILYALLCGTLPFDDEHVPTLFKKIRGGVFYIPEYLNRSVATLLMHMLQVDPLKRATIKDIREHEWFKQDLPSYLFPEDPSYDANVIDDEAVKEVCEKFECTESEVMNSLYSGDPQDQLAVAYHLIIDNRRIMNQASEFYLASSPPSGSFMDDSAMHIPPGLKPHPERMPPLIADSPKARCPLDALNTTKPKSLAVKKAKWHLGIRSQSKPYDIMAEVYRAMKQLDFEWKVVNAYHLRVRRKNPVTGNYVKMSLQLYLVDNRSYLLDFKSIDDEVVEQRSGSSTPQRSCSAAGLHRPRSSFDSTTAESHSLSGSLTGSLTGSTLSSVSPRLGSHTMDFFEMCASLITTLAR
Sequence of AMPK alpha2/beta1/gamma1 (P54619 whole entry): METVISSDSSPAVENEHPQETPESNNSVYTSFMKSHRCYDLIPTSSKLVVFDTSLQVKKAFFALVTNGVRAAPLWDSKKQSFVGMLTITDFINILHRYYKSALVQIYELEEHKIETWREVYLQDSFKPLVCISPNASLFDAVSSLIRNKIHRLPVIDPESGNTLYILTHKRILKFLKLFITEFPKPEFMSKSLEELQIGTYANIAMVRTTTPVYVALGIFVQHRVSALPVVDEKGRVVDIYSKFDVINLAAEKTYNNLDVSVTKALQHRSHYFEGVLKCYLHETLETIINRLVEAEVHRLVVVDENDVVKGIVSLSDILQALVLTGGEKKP
Sequence of AMPK alpha2/beta1/gamma1 (Q9Y478 whole entry): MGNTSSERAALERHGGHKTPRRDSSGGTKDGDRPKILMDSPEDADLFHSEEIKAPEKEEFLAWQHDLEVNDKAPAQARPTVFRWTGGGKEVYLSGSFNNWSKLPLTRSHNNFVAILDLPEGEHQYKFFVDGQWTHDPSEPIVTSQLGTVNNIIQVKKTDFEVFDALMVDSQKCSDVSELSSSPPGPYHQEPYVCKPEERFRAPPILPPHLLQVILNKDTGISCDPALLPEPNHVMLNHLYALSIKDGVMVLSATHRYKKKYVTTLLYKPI

[2] = system: L6; assay: Induction of glucose consumption in differentiated rat L6 cells at 20 uM incubated for 12 hrs in presence of 0.5% bovine serum albumin and low-glucose by glucose oxidase method; format: functional, cell-based
In short: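 L6 myoblasts were grown in high-glucose DMEM with 10% FBS and then differentiated into myotubes in 2% FBS for 4−6 days. The myotubes were treated for 12 h in low-glucose (1000 mg/L) DMEM with 0.5% BSA. Medium glucose was measured by glucose oxidase. Consumption was calculated as the glucose in cell-free blank wells minus the glucose in wells with cells.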

[3] = molecular target: T1, AMPK alpha2/beta1/gamma1 (Homo sapiens) (UniProt P54646+P54619+Q9Y478); assay: Activation of recombinant AMPKalpha2beta1gamma1 (unknown origin) expressed in Escherichia coli BL21 in presence of CaMKKbeta (unknown origin) incubated for 45 mins in presence of substrate-1 peptide and ATP by HTRF assay relative to untreated control
T1 sequence (P54619 whole entry partner): as the sequence (P54619 whole entry) above
T1 sequence (P54646 whole entry): as the sequence (P54646 whole entry) above
T1 sequence (Q9Y478 2-270 partner limits assumed): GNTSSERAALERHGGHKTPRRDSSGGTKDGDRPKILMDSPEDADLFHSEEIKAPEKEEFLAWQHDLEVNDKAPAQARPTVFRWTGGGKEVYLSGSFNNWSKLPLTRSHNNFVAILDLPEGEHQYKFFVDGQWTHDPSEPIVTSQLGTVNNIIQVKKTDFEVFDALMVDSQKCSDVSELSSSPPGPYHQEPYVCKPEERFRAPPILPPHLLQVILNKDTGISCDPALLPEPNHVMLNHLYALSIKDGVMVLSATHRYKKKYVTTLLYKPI

[4] = system: L6; assay: Induction of glucose consumption in differentiated rat L6 cells at 10 uM incubated for 12 hrs in presence of 0.5% bovine serum albumin and low-glucose by glucose oxidase method; format: functional, cell-based
In short: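 L6 myoblasts grown in high-glucose (4500 mg/L) DMEM with 10% FBS, then differentiated to myotubes in high-glucose DMEM with 2% FBS for 4−6 days. Compound added in 0.5% BSA low-glucose (1000 mg/L) DMEM for 12 h. Medium glucose read by glucose oxidase method. Consumption calculated as cell-free blank wells minus wells with cells.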

[5] = molecular target: T1, AMPK alpha2/beta1/gamma1 (Homo sapiens); assay: Activation of recombinant AMPKalpha2beta1gamma1 (unknown origin) expressed in Escherichia coli BL21 in presence of CaMKKbeta (unknown origin) at 10 uM incubated for 45 mins in presence of substrate-1 peptide and ATP by HTRF assay relative to untreated control

Row | SMILES | EC50 [1] | fold change (FC) [3] | Activity [5] | Activity [2] | Activity [4]
1 | CC(C)=CCC[C@](C)(O[C@@H]1O[C@H](CO)[C@@H](O)[C@H](O)[C@H]1O)[C@H]1CC[C@]2(C)[C@@H]1[C@H](O)C[C@@H]1[C@@]3(C)CC[C@H](O[C@@H]4O[C@H](CO)[C@@H](O)[C@H](O)[C@H]4O[C@@H]4O[C@H](CO)[C@@H](O)[C@H](O)[C@H]4O)C(C)(C)[C@@H]3CC[C@]12C [GINSENOSIDE RD] | 16.8 to 2800 nM |  |  |  | 
2 | CC(C)=CCC[C@](C)(O[C@@H]1O[C@H](CO[C@@H]2O[C@H](CO)[C@@H](O)[C@H](O)[C@H]2O)[C@@H](O)[C@H](O)[C@H]1O)[C@H]1CC[C@]2(C)[C@@H]1[C@H](O)C[C@@H]1[C@@]3(C)CC[C@H](O[C@@H]4O[C@H](CO)[C@@H](O)[C@H](O)[C@H]4O[C@@H]4O[C@H](CO)[C@@H](O)[C@H](O)[C@H]4O)C(C)(C)[C@@H]3CC[C@]12C [GINSENOSIDE RB1] | 16.8 to 2800 nM |  |  |  | 
3 | CC(C)=CCC[C@](C)(O[C@@H]1O[C@H](CO[C@@H]2OC[C@H](O)[C@H](O)[C@H]2O)[C@@H](O)[C@H](O)[C@H]1O)[C@H]1CC[C@]2(C)[C@@H]1[C@H](O)C[C@@H]1[C@@]3(C)CC[C@H](O[C@@H]4O[C@H](CO)[C@@H](O)[C@H](O)[C@H]4O[C@@H]4O[C@H](COC(=O)CC(=O)O)[C@@H](O)[C@H](O)[C@H]4O)C(C)(C)[C@@H]3CC[C@]12C |  |  |  | Active | 
4 | CC(C)=CCC[C@](C)(O[C@@H]1O[C@H](CO)[C@@H](O)[C@H](O)[C@H]1O)[C@H]1CC[C@]2(C)[C@@H]1[C@H](O)C[C@@H]1[C@@]3(C)CC[C@H](O)C(C)(C)[C@@H]3[C@@H](O[C@@H]3O[C@H](COC(=O)CC(=O)O)[C@@H](O)[C@H](O)[C@H]3O[C@@H]3O[C@@H](C)[C@H](O)[C@@H](O)[C@H]3O)C[C@]12C |  |  |  | Active | 
5 | CC(C)=CCC[C@](C)(O[C@@H]1O[C@H](CO[C@@H]2O[C@H](CO)[C@@H](O)[C@H](O)[C@H]2O)[C@@H](O)[C@H](O)[C@H]1O)[C@H]1CC[C@]2(C)[C@@H]1[C@H](O)C[C@@H]1[C@@]3(C)CC[C@H](O[C@@H]4O[C@H](CO)[C@@H](O)[C@H](O)[C@H]4O[C@@H]4O[C@H](COC(=O)CC(=O)O)[C@@H](O)[C@H](O)[C@H]4O)C(C)(C)[C@@H]3CC[C@]12C | 16.8 to 2800 nM | 1.7 to 4.7 |  |  | 
6 | CC(C)=CCC[C@](C)(O[C@@H]1O[C@H](CO[C@@H]2OC[C@H](O)[C@H](O)[C@H]2O)[C@@H](O)[C@H](O)[C@H]1O)[C@H]1CC[C@]2(C)[C@@H]1[C@H](O)C[C@@H]1[C@@]3(C)CC[C@H](O[C@@H]4O[C@H](CO)[C@@H](O)[C@H](O)[C@H]4O[C@@H]4O[C@H](CO)[C@@H](O)[C@H](O)[C@H]4O)C(C)(C)[C@@H]3CC[C@]12C [GINSENOSIDE RB2] | 16.8 nM | 4.7 |  | Active | Active
7 | COc1ccc2cc3[n+](cc2c1OC)CCc1cc2c(cc1-3)OCO2 |  |  | Active |  | 

Second part, led by results:

Row | EC50 [1] | fold change (FC) [3] | Activity [5] | SMILES | Activity [2] | Activity [4]
8 | 16.8 to 2800 nM | 1.7 to 4.7 |  | CC(C)=CCC[C@](C)(O[C@@H]1O[C@H](CO[C@@H]2O[C@H](CO)[C@@H](OC(=O)CC(=O)O)[C@H](O)[C@H]2O)[C@@H](O)[C@H](O)[C@H]1O)[C@H]1CC[C@]2(C)[C@@H]1[C@H](O)C[C@@H]1[C@@]3(C)CC[C@H](O[C@@H]4O[C@H](CO)[C@@H](O)[C@H](O)[C@H]4O[C@@H]4O[C@H](CO)[C@@H](O)[C@H](O)[C@H]4O)C(C)(C)[C@@H]3CC[C@]12C |  | 
9 | 16.8 to 2800 nM | 1.7 to 4.7 |  | CC(C)=CCC[C@](C)(O[C@@H]1O[C@H](CO)[C@@H](O)[C@H](O)[C@H]1O)[C@H]1CC[C@]2(C)[C@@H]1[C@H](O)C[C@@H]1[C@@]3(C)CC[C@H](O[C@@H]4O[C@H](CO)[C@@H](O)[C@H](O)[C@H]4O[C@@H]4O[C@H](COC(=O)CC(=O)O)[C@@H](O)[C@H](O)[C@H]4O)C(C)(C)[C@@H]3CC[C@]12C |  | 
10 | 16.8 to 2800 nM | 1.7 to 4.7 |  | CC(C)=CCC[C@](C)(O[C@@H]1O[C@H](CO[C@@H]2OC[C@H](O)[C@H](O)[C@H]2O)[C@@H](O)[C@H](O)[C@H]1O)[C@H]1CC[C@]2(C)[C@@H]1[C@H](O)C[C@@H]1[C@@]3(C)CC[C@H](O[C@@H]4O[C@H](CO)[C@@H](O)[C@H](O)[C@H]4O[C@@H]4O[C@H](CO)[C@@H](OC(=O)CC(=O)O)[C@H](O)[C@H]4O)C(C)(C)[C@@H]3CC[C@]12C |  | 
11 | 16.8 to 2800 nM | 1.7 to 4.7 |  | CC(C)=CCC[C@](C)(O[C@@H]1O[C@H](CO[C@@H]2O[C@@H](CO)[C@H](O)[C@H]2O)[C@@H](O)[C@H](O)[C@H]1O)[C@H]1CC[C@]2(C)[C@@H]1[C@H](O)C[C@@H]1[C@@]3(C)CC[C@H](O[C@@H]4O[C@H](CO)[C@@H](O)[C@H](O)[C@H]4O[C@@H]4O[C@H](COC(=O)CC(=O)O)[C@@H](O)[C@H](O)[C@H]4O)C(C)(C)[C@@H]3CC[C@]12C |  | 
12 | 16.8 to 2800 nM | 1.7 to 4.7 |  | CC(C)=CCC[C@](C)(O[C@@H]1O[C@H](CO)[C@@H](O)[C@H](O)[C@H]1O)[C@H]1CC[C@]2(C)[C@@H]1[C@H](O)C[C@@H]1[C@@]3(C)CC[C@H](O[C@@H]4O[C@H](CO)[C@@H](O)[C@H](O)[C@H]4O[C@@H]4O[C@H](CO)[C@@H](OC(=O)CC(=O)O)[C@H](O)[C@H]4O)C(C)(C)[C@@H]3CC[C@]12C |  | 
